ChEMBL document CHEMBL1132237, “Fluorination of 3-(3-(piperidin-1-yl)propyl)indoles and 3-(3-(piperazin-1-yl)propyl)indoles gives selective human 5-HT1D receptor ligands with improved pharmacokinetic profiles” (J Med Chem, 1999)
Several values for one entry are separate records, joined by “and”; a condition that tells them apart may be missing. Equal entries are not always repeated.

What was measured:
[1] = target: T1, 5-hydroxytryptamine receptor 1D (Homo sapiens, UniProt P28221); assay: Agonist-induced [35S]GTP-gamma-S, binding in CHO cells stably transfected with human 5-hydroxytryptamine 1D receptor; format: functional, cell-based
Summary of the method: (§1)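 [35S]GTPγS binding stimulated by agonist, measured in CHO cells stably transfected with the human 5-HT1D or 5-HT1B receptor. EC50 values are the logarithmic mean of 2–3 independent determinations. Maximum variance of individual log(EC50) values from the mean was 4%.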

[2] = target: T1, 5-hydroxytryptamine receptor 1D; assay: Displacement of specific [3H]5-HT binding to cloned human 5-hydroxytryptamine 1D receptor expressed in CHO cells; format: cell-based
Summary of the method: (§2)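 Radioligand binding to human 5-HT1D and 5-HT1B receptors stably expressed in CHO cells. Radioligand was used at approximately its KD for each receptor. IC50 values are the logarithmic mean of 2–5 independent determinations, each run in duplicate. Maximum variance from the mean of log(IC50) was 4%. Selectivity is IC50(1B)/IC50(1D).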

Rattus norvegicus [3] = assay: Oral absorption study in rat plasma obtained from hepatic portal vein after 0.5 hours of administration of 3 mg/kg orally; format: functional, organism-based; set-up: dose 3 mg/kg
Summary of the method: (§3)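 Male Sprague–Dawley rats, fasted overnight and with no surgery, received 3 mg/kg orally as a 0.6 mg/mL solution in PEG 400:5 mM HCl (25:75 v/v). Terminal blood was taken from the heart and hepatic portal vein under isoflurane at 0.5 and 2 h, three rats per time point. Plasma drug was measured by electrospray mass spectrometry. Values are mean ± SEM.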

[4] = target: Serotonin 1 receptors; 5-HT1B & 5-HT1D (Homo sapiens) (UniProt P28222+P28221); assay: Selectivity towards 5-HT1D and to that of 5-HT1B in CHO cells; format: cell-based; summary of the method: as §2
Rattus norvegicus [5] = assay: Oral absorption study in rat plasma obtained from cardiac blood samples after 2 hours of administration of 3 mg/kg orally; format: functional, organism-based; set-up: dose 3 mg/kg; summary of the method: as §3
[6] = target: T2, 5-hydroxytryptamine receptor 1B (Homo sapiens, UniProt P28222); assay: Displacement of specific [3H]5-HT binding to cloned human 5-hydroxytryptamine 1B receptor expressed in CHO cells; format: cell-based; summary of the method: as §2
[7] = target: T1, 5-hydroxytryptamine receptor 1D; assay: Efficacy was evaluated relative to human 5-hydroxytryptamine 1D receptor using [35S]GTP-gamma-S, as radioligand; format: functional
Rattus norvegicus [8] = assay: Oral absorption study in rat plasma obtained from cardiac blood samples after 0.5 hours of administration of 3 mg/kg orally; format: functional, organism-based; set-up: dose 3 mg/kg; summary of the method: as §3
[9] = Rate of clearance in rat was determined; format: ADME, organism-based; conditions: plasma, read-out: Clp
Summary of the method: (§4)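 Male Sprague–Dawley rats (~300 g) were fasted overnight and tail-artery cannulated under isoflurane, then allowed to recover for at least 30 min. Each received 3 mg/kg by tail-vein bolus (3 mg/mL in PEG 300:5 mM HCl 25:75) or by gavage (0.6 mg/mL in PEG 400:5 mM HCl 25:75), three rats per route. Serial blood was sampled up to 6 h. Plasma was analysed by solid-phase extraction and reverse-phase HPLC with fluorescence detection (ex 235, em 370 nm) against spiked-plasma calibration curves.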

Rattus norvegicus [10] = assay: Oral absorption study in rat plasma obtained from hepatic portal vein after 2 hours of administration of 3 mg/kg orally; format: functional, organism-based; set-up: dose 3 mg/kg; summary of the method: as §3
[11] = Oral bioavailability in rat; format: ADME, organism-based; conditions: in vivo; summary of the method: as §4
[12] = pKa value was determined; format: physicochemical
Summary of the method: (§5)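 Potentiometric titration in MeOH–H2O cosolvent with ionic strength set by 0.15 M KCl. Three titrations at different water/cosolvent ratios gave psKa values. Aqueous pKa was obtained by Yasuda–Shedlovsky extrapolation to 100% water, plotting psKa + log[H2O] against 1/ε.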

[13] = target: T2, 5-hydroxytryptamine receptor 1B; assay: Agonist-induced [35S]GTP-gamma-S, binding in CHO cells stably transfected with human 5-hydroxytryptamine 1B receptor; format: functional, cell-based; summary of the method: as §1
[14] = target: T2, 5-hydroxytryptamine receptor 1B; assay: Efficacy of compound was evaluated relative to human 5-hydroxytryptamine 1B receptor using [35S]GTP-gamma-S, as radioligand; format: functional
[15] = The compound was evaluated for the pKa units relative to N-methyl-piperazine.; format: physicochemical
[16] = Relative protonation energy of the compound
[17] = target: T2, 5-hydroxytryptamine receptor 1B; assay: Efficacy was evaluated relative to human 5-HT1B receptor using [35S]GTP-gamma-S, as radioligand; format: functional
[18] = Cmax in rat; format: ADME, organism-based; conditions: in vivo; summary of the method: as §4
[19] = pKa value by potentiometric method; format: physicochemical; summary of the method: as §5
[20] = The compound was evaluated for the pKa units relative to N-methyl-piperazine; format: physicochemical

T2 sequence (P28222 whole entry): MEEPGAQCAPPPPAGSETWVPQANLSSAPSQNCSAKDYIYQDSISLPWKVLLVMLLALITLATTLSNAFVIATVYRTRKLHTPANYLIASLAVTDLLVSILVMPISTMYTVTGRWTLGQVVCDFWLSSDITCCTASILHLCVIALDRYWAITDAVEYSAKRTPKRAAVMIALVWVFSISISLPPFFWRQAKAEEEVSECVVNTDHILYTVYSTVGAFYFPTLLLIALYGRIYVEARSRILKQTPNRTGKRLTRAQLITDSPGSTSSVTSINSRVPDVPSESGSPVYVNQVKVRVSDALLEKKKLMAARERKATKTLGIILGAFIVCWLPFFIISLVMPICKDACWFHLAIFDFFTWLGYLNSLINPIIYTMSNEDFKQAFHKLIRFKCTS
T1 sequence (P28221 whole entry): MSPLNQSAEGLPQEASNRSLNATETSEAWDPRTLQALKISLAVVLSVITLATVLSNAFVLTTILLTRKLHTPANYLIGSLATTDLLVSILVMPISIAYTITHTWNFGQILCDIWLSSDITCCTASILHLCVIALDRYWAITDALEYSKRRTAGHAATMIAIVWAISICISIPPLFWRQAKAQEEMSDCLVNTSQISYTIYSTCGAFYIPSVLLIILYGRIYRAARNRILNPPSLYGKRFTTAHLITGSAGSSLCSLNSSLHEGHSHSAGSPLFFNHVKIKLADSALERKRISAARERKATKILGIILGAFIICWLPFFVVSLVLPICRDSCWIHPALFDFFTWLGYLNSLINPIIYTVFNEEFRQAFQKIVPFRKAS

Row | SMILES | EC50 [1] | IC50 [2] | Selectivity [4] | IC50 [6] | Efficacy [7] | clearance [9] | bioavailability [11] | pKa [12] | EC50 [13] | Efficacy [14] | delta pKa [15] | RPE [16] | Efficacy [17] | Cmax [18] | pKa [19] | delta pKa [20] | Plasma concentration (Rattus norvegicus [3]) | Plasma concentration (Rattus norvegicus [5]) | Plasma concentration (Rattus norvegicus [8]) | Plasma concentration (Rattus norvegicus [10])
1 | Fc1cccc(CCN2CCN(CC(F)(F)Cc3c[nH]c4ccc(-n5cnnc5)cc34)CC2)c1 | 35 nM | 15 nM | 107 | 1600 nM | 78% | 67 mL/min/kg | – | – | – | – | – | – | – | – | – | – | 503 ng/mL | < 4 ng/mL | < 4 ng/mL | 61 ng/mL
2 | CN1CCCCC1 [N-METHYLPIPERIDINE] | – | – | – | – | – | – | – | – | – | – | 0 | 0 | – | – | – | – | – | – | – | –
3 | CN1CCCC(F)C1 (centres undefined) | – | – | – | – | – | – | – | – | – | – | -1.83 | 4.42 and 2.5 | – | – | – | -3.24 | – | – | – | –
4 | FC(Cc1c[nH]c2ccc(-n3cnnc3)cc12)CN1CCC(Cc2ccccc2)CC1 (centres undefined) | 0.9 nM | 0.9 nM | 69 | 62 nM | – | – | 14% | – | 450 nM | – | – | – | 77% | – | 8.7 | – | 781 ng/mL | 46 ng/mL | 196 ng/mL | 258 ng/mL

The next lines start with results.

Row | EC50 [1] | IC50 [2] | Selectivity [4] | IC50 [6] | Efficacy [7] | clearance [9] | bioavailability [11] | pKa [12] | EC50 [13] | Efficacy [14] | delta pKa [15] | RPE [16] | Efficacy [17] | Cmax [18] | pKa [19] | delta pKa [20] | SMILES | Plasma concentration (Rattus norvegicus [3]) | Plasma concentration (Rattus norvegicus [5]) | Plasma concentration (Rattus norvegicus [8]) | Plasma concentration (Rattus norvegicus [10])
5 | – | – | 140 | – | – | 84 mL/min/kg | 27% | 8.3 | 430 nM | 71% | – | – | – | – | – | – | Fc1cccc(CCN2CCN(CCCc3c[nH]c4ccc(-n5cnnc5)cc34)CC2)c1 | – | – | – | –
6 | 34 nM | 8.5 nM | 118 | 1000 nM | 100% | 43 mL/min/kg | 11% | – | 10000 nM | – | – | – | 78% | 157 ng/mL | 5.9 | – | FC(F)(Cc1c[nH]c2ccc(-n3cnnc3)cc12)CN1CCC(OCc2ccccc2)CC1 | – | – | – | –
